# Shown are actives, neighbours in structure and some others; about 4.2% of the full set was active somewhere.
# hERG protect: compounds protecting human hERG from proarrhythmic drug block; actives 0.51% (n = 310,000); AID 1511; activation (rescue from dofetilide block), less the hit threshold, % at 10 µM; CHO-hERG, FluxOR thallium flux, dofetilide IC70 present; Q12809;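 active = activation above the mean of controls blocked by dofetilide plus 5 SD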;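 also: thallium influx through hERG after potassium depolarization seen as dye fluorescence rise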
# SUMO Mot1 rescue: blocks SUMOylation pathway, rescuing yeast Mot1-301 growth. AID 2716. growth rescue, % at 18.8 µM. S. cerevisiae Mot1-301 growth rescue, ATP luminescence, 38.5C; percent above DMSO median, 100 means doubled. actives 1% (n = 320,000);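 active = every valid replicate shows activation above 250% relative to neutral control wells; inactive = the rest, any valid replicate at or below 250%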;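 also: OY570 slx delta 5 strain wells were the positive control but not used for scaling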
# AI-2 QS modul: modulators of Vibrio harveyi AI-2 quorum sensing system | activity change, % at 7.5 µM | Vibrio harveyi JMH597 AI-2 luminescence/OD600 ratio, 9 h; hits give low values; strain lacks LuxN and CqsS sensors; 0 = neutral-control median | actives 0.4% (n = 300,000); in the data active = activity change below about -75%, passing the limit was not always enough; inconclusive = no clear call, values can overlap the other calls;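 also: luminescence divided by OD600 gain over 9 h not by final OD600 alone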
# KCNQ1 act: human KCNQ1 channel potentiation or activation. CHO-K1 KCNQ1, thallium flux FluxOR fluorescence; hits give high values. B-score at 10 µM. actives 0.35% (n = 310,000);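 active = fluorescence ratio B-score, a plate-corrected score, at least three library SD, with initial intensity B-score within 5 SD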
# Target sequence (P51787 whole entry, looked up): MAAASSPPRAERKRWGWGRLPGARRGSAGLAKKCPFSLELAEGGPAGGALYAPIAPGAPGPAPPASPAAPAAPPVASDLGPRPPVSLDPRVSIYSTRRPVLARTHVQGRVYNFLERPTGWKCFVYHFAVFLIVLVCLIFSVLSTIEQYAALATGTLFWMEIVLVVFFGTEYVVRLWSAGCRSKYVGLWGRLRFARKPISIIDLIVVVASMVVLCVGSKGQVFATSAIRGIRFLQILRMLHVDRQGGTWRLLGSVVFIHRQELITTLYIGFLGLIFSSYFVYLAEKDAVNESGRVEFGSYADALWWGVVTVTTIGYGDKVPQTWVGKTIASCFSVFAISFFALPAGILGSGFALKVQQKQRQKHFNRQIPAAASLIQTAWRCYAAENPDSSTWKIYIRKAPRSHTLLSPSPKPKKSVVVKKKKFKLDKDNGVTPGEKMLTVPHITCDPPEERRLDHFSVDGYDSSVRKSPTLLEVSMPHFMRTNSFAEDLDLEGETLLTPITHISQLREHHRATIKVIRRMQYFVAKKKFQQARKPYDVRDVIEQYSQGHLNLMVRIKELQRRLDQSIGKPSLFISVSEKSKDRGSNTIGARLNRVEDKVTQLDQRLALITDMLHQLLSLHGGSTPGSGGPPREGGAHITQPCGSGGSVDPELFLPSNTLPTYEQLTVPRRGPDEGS
#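 Doses: Single concentration per compound, DMSO matched to controls | Test system: KCNQ1-transfected CHO-K1 cells | Timing: 90 min dye loading and 20 min compound exposure, both at room temperature | Measured by: Kinetic FluxOR thallium fluorescence, 10-s 1-Hz baseline, 110-s post-stimulus read | Medium: Assay buffer with matched DMSO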
# Cl transport mod: KCC2 (human) Cl- transport modulation; KCC2 cells, thallium flux FluoZin-2 fluorescence; B-score of Tl+ flux slope (higher = more flux/activation; lower = inhibition) at 10 µM; actives 2.2% (n = 190,000); AID 1456;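 active = thallium flux slope and its plate-corrected score both differing from the plate sample mean at a set confidence after two filtering rounds, in either direction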;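 also: slope of fluorescence scaled to starting intensity during 10 to 20 s after thallium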
# KCNQ1 inh: blocks the human KCNQ1 potassium channel | P51787 | actives 1.3% (n = 310,000) | AID 2642 | B-score at 10 µM | CHO-K1 KCNQ1, FluxOR thallium flux fluorescence; hits give high values;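 active = compounds whose thallium flux B-score, printed positive for inhibition, exceeds three library SD while starting fluorescence stays within three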;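 also: channel opened by potassium depolarization with thallium stimulus after 20 min compound exposure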
# KCC2 sec1: confirmation of human KCC2 transport modulators; actives 15% (n = 3,700); normalised thallium flux (F/F0 slope) at 10 µM; AID 1713; shares compounds with Cl transport mod; HEK293-KCC2, thallium flux, FluoZin2 fluorescence; hits give high values;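 active = thallium flux slope above the same plate's solvent-only control mean plus 3 SD; inconclusive = the two replicate wells disagree; inactive = no significant difference from solvent-only control wells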
# KCC2 bumet counter: bumetanide-insensitive thallium flux in KCC2 cells with ouabain, counter-screen. shares compounds with Cl transport mod. HEK293-KCC2 + bumetanide/ouabain, thallium flux FluoZin2; hits give high values. normalized thallium flux at 10 µM. actives 49% (n = 3,700);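 active = thallium entry rate above the same plate's blocked-transporter control wells by more than 3 SD; inconclusive = the two repeat wells disagree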;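 also: raw slope of fluorescence over initial fluorescence between 10 and 20 s after thallium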
# KCC2 secondary2: confirmation of human KCC2 transport modulators; shares compounds with Cl transport mod; HEK293-KCC2, thallium flux FluoZin2 fluorescence; actives lie on both sides; F/F0 rise rate, 10–20 s post-thallium; normalized thallium flux at 10 µM; actives 23% (n = 3,700); AID 1715;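 active = thallium flux slope more than 3 SD above or below the plate's solvent-only control mean, mostly below; inconclusive = the two repeat wells disagreed; inactive = no significant shift from solvent-only controls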;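 also: raw slope with 0.1% DMSO as baseline and bumetanide as block control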
# HEK293 Tl flux: parental HEK flux effect, counter-screen; HEK293 parental cells, thallium flux FluoZin2, ouabain; baseline-ratio fluorescence slope, 10–20 s after thallium; AID 1716; shares compounds with Cl transport mod; thallium flux rate (normalised fluorescence) at 10 µM; actives 46% (n = 3,700);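 active = thallium flux rate significantly above the same plate's solvent-only control wells, beyond their mean plus 3 SD; inconclusive = the two replicate wells gave conflicting results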
# KCC2 ouabain: confirmation of human KCC2 modulators with ouabain. actives 48% (n = 3,700). raw Tl+ flux slope (below DMSO = inhibition, above = activation) at 10 µM. HEK293-KCC2, thallium flux FluoZin2 fluorescence; bidirectional: low = inhibitor, high = activator. shares compounds with Cl transport mod;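 active = thallium flux slope beyond 3 SD from same-plate DMSO control mean in most replicates, usually higher, sometimes lower; inconclusive = repeat tests gave conflicting results; inactive = no significant difference from controls in most replicates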;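 also: slope of initial-normalized fluorescence between seconds 10 and 20 after thallium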
# HEK counter2: counter-screen for KCC2 modulators: effect in parental HEK293 cells; thallium flux FluoZin-2 fluorescence slope; actives 33% (n = 3,700); shares compounds with Cl transport mod; thallium flux slope at 10 µM;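 active = thallium flux slope above the same plate's solvent-control mean plus 3 SD in both duplicate wells; inconclusive = duplicate wells that disagreed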;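 also: run without ouabain in cells lacking the KCC2 cotransporter; slope of fluorescence scaled to its starting value between 10 and 20 s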
# An asterisk follows results filed as active; i = inactive; u = inconclusive; x = not tested or not shown.
SMILES,hERG protect,SUMO Mot1 rescue,AI-2 QS modul,KCNQ1 act,Cl transport mod,KCNQ1 inh,KCC2 sec1,KCC2 bumet counter,KCC2 secondary2,HEK293 Tl flux,KCC2 ouabain,HEK counter2
Cc1ccc(C2=CSC3=NNC4(CCCCC4)NN23)cc1,-21,x,-27,i,-4.4*,i,0.0071,0.0058*,0.024*,0.0084,u,0.011
Cc1nc(N2CCN(C(=O)c3ccc(Cl)cc3)CC2)c(C#N)c2c1COC(C)(C)C2,-7,-6,8,i,-1.7,i,0.0063,0.0042,0.028,u,0.017,0.011
C/C(=C\C(=O)c1ccncc1)Nc1ccccc1O,5.7*,28,4,i,19*,i,0.015*,0.024*,0.032,0.011*,0.029,0.011*
Cc1ccccc1NC(=S)N/N=C/C(C)c1ccccc1 (configuration not stated),-19,x,0,i,14*,i,0.0051,0.027*,0.032,0.015*,u,0.018*
CCOc1ccc(S(=O)(=O)NCCSCc2ccco2)cc1,-12,2,13,i,x,i,0.019,0.0044,0.027,0.0069,0.015,0.011
Cc1cc(C)c(C#N)c(SC(F)F)n1,-9,-11,17,i,-0.15,i,x,x,x,x,x,x
Clc1ccc(C2=NOC(c3nnc(-c4ccccc4)o3)C2)cc1 (configuration not stated),-5,1,-2,i,-0.067,i,x,x,x,x,x,x
O=C(COc1ccc2ccccc2c1)Nc1cccc(C(=O)Nc2ccccc2C(=O)O)c1,-33,-6,9,i,-4.7*,i,u,0.0055,0.024*,u,0.014*,u
O=[N+]([O-])c1ccc(O)c(C=Nc2ccc3c(c2)OCCO3)c1,-10,30,22,i,0.52,i,x,x,x,x,x,x
Cc1ccc(NC(CC(=O)c2ccccc2)c2ccc(F)cc2)cc1 (configuration not stated),-10,7,10,i,x,i,x,x,x,x,x,x
Cc1ccc(/C=C2\Oc3c(ccc(O)c3CN3CCN(C)CC3)C2=O)cc1,-21,3,13,i,-0.38,i,x,x,x,x,x,x
CC(=O)NC(C)C(=O)OCC(=O)c1ccc(-c2ccccc2)cc1 (configuration not stated),-7,-2,19,i,-4.1*,i,0.0072,0.0051,u,0.0079,0.018,0.012
C=CCN(C(=O)CNC(=O)c1ccco1)C(C(=O)NC1CCCCC1)c1ccc(F)cc1 (configuration not stated),0,x,1,i,0.42,i,x,x,x,x,x,x
O=C(O)/C=C/C(=O)c1ccc2c(c1)NC(=O)CO2,-1,-1,17,i,0.24,i,x,x,x,x,x,x
CSc1ncccc1C(=O)OCc1cccc([N+](=O)[O-])c1,-8,63,-2,i,x,i,x,x,x,x,x,x
NC(=O)/C(=N\OC(=O)c1ccco1)c1nc(-c2ccc(Br)cc2)cs1,-15,x,48,i,3.7*,i,0.0075,0.013*,0.025*,0.011*,0.018,0.0087
C#CC(CO)N(CCN(Cc1ccccc1)C(C#C)CO)Cc1ccccc1 (configuration not stated),-4,20,13,i,-0.46,i,x,x,x,x,x,x
CC(C)(C)NC(=O)c1ccc2nsnc2c1,-12,7,13,i,0.82,i,x,x,x,x,x,x
Cc1ccc(Cn2nnc3c(=O)n(CC(=O)N4CCN(c5ccccc5)CC4)cnc32)cc1,-3,-6,22,i,-3.2*,i,0.0075,0.0059,0.031,0.0064,u,0.0095
CCOCCCN(C(=O)c1snc(C(N)=O)c1N)C(C(=O)NC1CCCC1)c1ccc(OC)cc1 (configuration not stated),-5,168,23,i,x,i,x,x,x,x,x,x
COC(=O)c1ccc(C(=O)OC)c(NC(=S)N2CCCC(C)C2)c1 (configuration not stated),-12,-3,6,i,0.85,i,x,x,x,x,x,x
CCOC(=O)c1sc2nc(C)[nH]c(=S)c2c1C,1,x,47,40*,200*,i,0.054*,0.15*,0.052*,0.11*,0.12*,0.05*
Cc1ccc(S(=O)(=O)N2CCC(=O)N(C(COCc3ccccc3)Cc3ccccc3)CC2)cc1 (configuration not stated),-7,143,4,i,-5.9*,i,0.0091,0.0061,u,0.0072,0.015*,0.011
Cc1ccc(/C=C2/Sc3ccc(C(=O)NCCN4CCOCC4)cc3NC2=O)cc1,-3,-8,-9,i,x,i,x,x,x,x,x,x
COc1cc(-c2c(C#N)c(=O)[nH]c3c2c(C)nn3-c2ccccc2)ccc1O,-22,284,10,i,-5*,i,0.0078,0.0041,0.03,0.0067,u,0.0093
SMILES,hERG protect,SUMO Mot1 rescue,AI-2 QS modul,KCNQ1 act,Cl transport mod,KCNQ1 inh,KCC2 sec1,KCC2 bumet counter,KCC2 secondary2,HEK293 Tl flux,KCC2 ouabain,HEK counter2
O=C(Cn1cnc2c(nnn2-c2ccc(F)cc2)c1=O)N1CCCc2ccccc21,-11,-9,10,i,-4.4*,i,0.0071,0.0048,0.027,0.0075,0.017,0.0099
CC1=C(C(=O)OCCC(C)C)C(c2ccc3c(c2)OCO3)NC(=O)N1 (configuration not stated),-6,-2,1,i,x,i,x,x,x,x,x,x
O=C(c1cc(COc2ccc(F)cc2Cl)on1)N1CCCCC1c1cccnc1 (configuration not stated),-6,7,26,i,x,i,x,x,x,x,x,x
Cc1ccc2cc3c(N)[nH]nc3nc2c1,-7,-1,12,i,0.31,i,x,x,x,x,x,x
CCOc1cc(/C=C2\N=C(SC)SC2=O)cc([N+](=O)[O-])c1OC(C)=O,-25,-17,27,i,x,12*,u,0.0056*,u,0.007,0.018,0.0099
CN(C)c1ccc(P(=O)(OCc2ccccc2)C(O)c2ccccc2)cc1 (configuration not stated),-4,-11,10,i,-1.2,i,x,x,x,x,x,x

# Screening data as filed in PubChem.
